High-throughput results as filed in PubChem BioAssay.
L929 necroptosis – blocks zVAD induced death of L929 cells | L929 zVAD necroptosis rescue, ATP luminescence, 24 h; with zVAD 60 µM | viability rescue, % at 10 µM | hit rate 0.38% among 220,000 | AID 1377;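 active means activation, scaled between plate controls, above about 75%, limit read from the data; inactive means activation under that limit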;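 further: 0% = zVAD with DMSO and 100% = DMSO alone without zVAD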
Rad51 HR inh – blocks human Rad51 in homologous recombination. Q06609. hRad51 DNA strand exchange, fluorescence dequenching. inhibition, % at 10 µM. hit rate 0.085% among 200,000;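 active means inhibition above 40% at the single screening dose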;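 further: 0% = DMSO control wells and 100% = blanks with heterologous ssDNA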
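Assay system: Human Rad51 nucleoprotein filaments preassembled on unlabelled ssDNA | Reagent: Donor/quencher-labelled 47-bp dsDNA substrate | Doses: One concentration, 10 µM final | Times: 37 °C 15-min filament assembly, 30-min compound preincubation, 15-min exchange | Technique: Fluorescein emission 520 nm, excitation 485 nm | Benchmarks: Plate control and blank wells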
HMGR II inh – blocks class II HMG-CoA reductase of Enterococcus faecalis | inhibition, % at 10 µM | purified E. faecalis HMGR, NADPH absorbance 340 nm kinetic | hit rate 0.41% among 190,000;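 active means inhibition above a set limit, the median over all tested compounds plus 3 SD, cut at about 9.5% in these data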;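 further: enzyme runs in reverse so mevalonate oxidation gives rising NADPH absorbance; 0% = complete reaction with DMSO and 100% = background rate lacking mevalonate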
PERK inhibitor – inhibitors of human PERK kinase; inhibition, % at 5.6 µM; AID 1416; hit rate 0.17% among 220,000; CHO PERK-DD fusion, SEAP luminescence translation reporter;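 active means inhibition above the mean inhibition of all tested compounds plus 3 SD, set separately per screening campaign, cut at about 2.9% in these data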;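 further: PERK kinase domain activated by AP20187 dimerizer at 100 nM; 0% = DMSO with dimerizer and 100% = rapamycin at 8.4 µM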
Target sequence (Q9NZJ5 whole entry, looked up, the tested form may be a part): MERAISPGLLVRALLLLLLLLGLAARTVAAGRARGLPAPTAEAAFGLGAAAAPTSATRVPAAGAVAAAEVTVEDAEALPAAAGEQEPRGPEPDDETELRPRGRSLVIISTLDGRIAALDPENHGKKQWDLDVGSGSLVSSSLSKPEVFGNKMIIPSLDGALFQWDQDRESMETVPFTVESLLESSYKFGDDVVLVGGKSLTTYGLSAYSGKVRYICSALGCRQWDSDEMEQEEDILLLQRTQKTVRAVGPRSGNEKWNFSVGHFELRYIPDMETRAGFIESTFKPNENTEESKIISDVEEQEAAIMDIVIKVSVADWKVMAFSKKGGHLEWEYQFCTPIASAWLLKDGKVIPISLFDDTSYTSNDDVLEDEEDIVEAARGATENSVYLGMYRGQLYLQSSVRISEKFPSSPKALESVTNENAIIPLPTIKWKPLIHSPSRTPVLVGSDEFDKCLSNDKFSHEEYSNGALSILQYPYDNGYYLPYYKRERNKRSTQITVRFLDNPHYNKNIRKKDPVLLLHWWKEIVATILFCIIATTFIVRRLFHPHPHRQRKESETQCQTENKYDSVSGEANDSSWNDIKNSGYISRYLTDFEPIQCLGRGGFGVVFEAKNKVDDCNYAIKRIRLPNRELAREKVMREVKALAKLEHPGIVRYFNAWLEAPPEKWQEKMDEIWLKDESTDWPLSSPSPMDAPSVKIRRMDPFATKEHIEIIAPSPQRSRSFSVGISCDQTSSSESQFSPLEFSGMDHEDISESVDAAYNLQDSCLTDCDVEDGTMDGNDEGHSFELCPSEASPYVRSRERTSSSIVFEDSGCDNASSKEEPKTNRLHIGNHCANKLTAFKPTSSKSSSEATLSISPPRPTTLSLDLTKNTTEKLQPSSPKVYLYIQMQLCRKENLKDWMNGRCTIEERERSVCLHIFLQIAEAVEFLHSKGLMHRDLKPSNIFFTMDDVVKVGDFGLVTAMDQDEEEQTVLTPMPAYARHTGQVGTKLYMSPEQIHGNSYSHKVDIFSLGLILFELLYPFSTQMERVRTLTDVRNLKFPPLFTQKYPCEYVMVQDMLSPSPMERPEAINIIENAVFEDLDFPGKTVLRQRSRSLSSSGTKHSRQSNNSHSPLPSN
TNF death inh – TNF-alpha cell death inhibition in Jurkat FADD-/- cells | Jurkat FADD-/- TNF necroptosis rescue, ATP luminescence, 24 h; 0 = TNF only, 100 = no-TNF cells | activation (protection from cell death), % at 10 µM | hit rate 0.068% among 220,000 | AID 463075;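 active means activation, meaning protection from cell death, of at least 50% relative to plate controls; inactive means activation below 50%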;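 further: necroptosis triggered by 40 ng/mL TNF-alpha added together with compound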
zVAD death conf – confirmed blocker of zVAD induced death in L929 cells; AID 463117; shares compounds with L929 necroptosis; hit rate 16% among 760; activation (protection from necroptosis), % at 10 µM; L929 zVAD-induced necroptosis rescue, ATP luminescence, 24 h;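 active means mean protection from necroptosis of at least 50% over duplicate tests; inactive means mean protection below 50%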;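 further: 0% = cells with zVAD alone and 100% = vehicle cells without zVAD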
* = called active by the depositor; x = not tested or not shown. In the library only some 1% were active in any assay of this set; here they are far more common.

SMILES	L929 necroptosis	Rad51 HR inh	HMGR II inh	PERK inhibitor	TNF death inh	zVAD death conf
Cc1cccc(-n2cc(CNCCc3nc(C)cc(C)n3)c(-c3cccc(F)c3)n2)c1	0	4	x	-2	-2	x
C/C=C/C=C/C(=O)Nc1nccs1	86*	x	-4	1	11	4
CN1CCN(CCCNC(=O)c2cc3c(=O)n(C)c4ccccc4c3s2)CC1	77*	3	-2	-2	2	24
COC(=O)Cc1cc(=O)n2[nH]c(C)nc2n1	1	-1	-5	1	2	x
Cc1ccccc1OCC(=O)N=Nc1c(O)n(C)c2ccccc12	0	4	x	0	2	x
CC(NC1CCCC1)c1ccccc1 (centres undefined)	5	2	-1	1	1	x
COc1ccc(NC(=O)c2ccc(S(=O)(=O)C(F)F)cc2)c(OC)c1	77*	14	3	0	0	1
CC1(/[N+]([O-])=C\c2ccccc2F)CCCCC1=O (centres undefined)	1	21	x	-1	0	x
COc1cccc(C(=O)c2ncc(C(F)(F)F)cc2Cl)c1	0	-3	-2	1	0	x
O=c1c(O)c(-c2ccc3c(c2)OCO3)oc2ccccc12	77*	-3	-2	-1	-1	1
Cc1ccc(C)c(/C=N/Nc2ccccn2)c1	54	4	-1	0	4	x
CCCCc1nc2ccccc2[nH]1	2	6	-2	2	7	x
C=C1CCN([C@@H](Cc2ccccc2)C(=O)NCCCc2ccccc2)S(=O)(=O)c2ccccc21	x	16	x	x	x	x
CCOC(=O)c1c(N)nn(C(=O)c2ccccc2F)c1-c1ccc(OC)cc1	78*	5	-3	1	0	0
Oc1c(/C=C/C=C/C=Nc2ccccc2)sc(=S)n1Cc1ccccc1	-1	-44	x	0	-21	x
c1ccc(Nc2nc3ccccc3[nH]2)nc1	75*	0	1	-1	0	8
COc1cccc(SCc2noc(C(=O)NCCC(C)C)c2C(=O)NCCC(C)C)c1	x	-3	x	x	x	x
Nc1ccc(Nc2ccccc2N)cc1	9	-1	-1	0	-17	x
COc1ccc(-n2cnc3cc(NS(=O)(=O)c4ccc(C)cc4)ccc32)cc1	85*	4	-3	-1	38	41
CCC(=O)Nc1cccc(C(=O)Nc2nccs2)c1	86*	6	-7	0	9	20
CCN(C(=O)COC(=O)c1[nH]c(=O)[nH]c(=O)c1N)c1ccccc1	1	13	1	1	0	x
CCOc1ccc(-c2cn(-c3ccc(OC)cc3)c(SC)n2)cc1	0	5	6	-1	1	x
CC1(C(=O)OCC(=O)Nc2ccc3ccccc3c2)CC1(Cl)Cl (centres undefined)	78*	8	0	1	3	2
COc1cc(CNC(C)(C)CO)ccc1OCC(=O)Nc1ccc(Br)cc1	84*	10	-2	0	2	29
COc1ccc(OC)c(Cc2nnc(CCC(=O)NC(C3CC3)C3CC3)o2)c1	2	-4	-2	0	0	x
SMILES	L929 necroptosis	Rad51 HR inh	HMGR II inh	PERK inhibitor	TNF death inh	zVAD death conf
O=C(Nc1cccc(Cl)c1)N1N=CCC1c1ccccc1 (centres undefined)	89*	13	x	0	92*	85*
CCOc1ccc(/C(O)=C2/C(=O)C(=O)N(CC3CCCO3)C2c2ccc(C)o2)cc1 (centres undefined)	0	-2	4	0	-3	x
O=C(CSc1nnc(COc2ccccc2Cl)o1)NC(=O)NC1CCCC1	87*	-5	-10	0	-5	35
COc1ccc(OCCC(=O)NCc2ccccc2)cc1	1	-1	-2	1	1	x
C=CCn1c(SCc2ccc(C(=O)Nc3nccs3)cc2)nnc1-c1ccc(C)c(Cl)c1	103*	0	4	0	9	60*
c1ccn(-c2ccc(-c3ccn[nH]3)cc2)c1	86*	-1	-3	2	7	5
Fc1cccc(/C=N/Nc2ccccn2)c1	76*	0	-4	1	20	1
CC(=O)/C=C(\C)Nc1ccccc1O	81*	16	x	1	12	9
CC(NCCC(c1ccccc1)c1ccccc1)c1ccccc1 (centres undefined)	10	-6	19*	-1	5	x
O=C(Nc1nnc(COc2ccc(Br)cc2)s1)c1ccco1	0	21	x	1	2	x
COc1ccc(C(=O)c2ccccc2)c(OCC(=O)N(C)C)c1	2	-3	0	0	0	x
COc1ccccc1NC(=O)Nc1ccncc1	1	15	x	0	-2	x
COc1ccc(OCCC(=O)NCC23CC4CC(CC(C4)C2)C3)cc1	94*	-2	-1	1	1	4
O=C(Oc1ccc(-c2cnc3ccccc3n2)cc1)c1cccc([N+](=O)[O-])c1	94*	-4	1	1	-4	2
O=C(NCc1ccc2c(c1)OCO2)c1ccc2c(c1)S(=O)(=O)c1ccccc1C2=O	x	9	x	x	x	x
O=C(Cc1cccs1)NC(c1ccccc1)c1ccccc1	-1	x	3	0	0	x
Cc1ccc(NC(=O)COC(=O)c2ccc3c(c2)NC(=O)C2CCCN32)cc1 (centres undefined)	83*	-9	-3	1	-2	48
CC(=O)c1cnc2cc(-c3ccccc3)nn2c1C	82*	4	-1	1	-1	2
Cc1cc(C(=O)N/N=C/C=C/c2ccccc2)n[nH]1	31	15	x	1	25	x
CN(C)S(=O)(=O)c1cccc(NC(=O)CCSc2ccc(Cl)cc2)c1	77*	x	0	0	-3	42
CCN1CCN(Cc2ccc(NC(=O)c3ccc(C)c(NC(=O)c4ccno4)c3)cc2C(F)(F)F)CC1	75	3	x	x	10	x
CCN1CCN(Cc2ccc(NC(=O)c3cc(NC(=O)c4ccno4)cc(OC)c3)cc2C(F)(F)F)CC1	77*	2	x	x	-8	73*
COC(=O)c1ccc2c(c1)NC(=O)C1CCCN21 (centres undefined)	x	-5	-4	x	x	x
O=C(Oc1ccc(Nc2ncnc3ccccc23)cc1)c1cccnc1	80*	10	0	0	-1	1
O=C(Cn1nnc(-c2ccncc2)n1)Nc1ccc2c(c1)CCC2	81*	6	-2	1	1	39
COC(=O)c1ccn(Cc2ccccc2Cl)n1	90*	x	-7	2	100*	81*
